Measured values reported in ChEMBL document CHEMBL1153046, “Synthesis and antitumor activity of substituted triazolo[4,3-a]pyrimidin-6-sulfonamide with an incorporated thiazolidinone moiety” (2009).

Key:
Assay type in all cases: functional
[1] = test system: MDA-MB-435; assay: Growth inhibition of human MDA-MB-435 cells after 48 hrs by sulforhodamine B assay; conditions: MDA-MB-435, 48 h
How it was run: (§1)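 NCI 60-cell-line panel. Cells are grown in RPMI1640 with 5% fetal calf serum and 2 mM L-glutamine, seeded at a density set by growth characteristics, and preincubated 24 h. Compound is tested at a minimum of five concentrations at 10-fold dilution, with 48 h continuous exposure. Viability is read by sulforhodamine B protein assay. GI50, TGI and LC50 come from dose-response curves.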

[2] = test system: K562; assay: Growth inhibition of human K562 cells after 48 hrs by sulforhodamine B assay; conditions: K562, 48 h; how it was run: as §1
[3] = test system: UO-31; assay: Growth inhibition of human UO31 cells after 48 hrs by sulforhodamine B assay; conditions: UO-31, 48 h
How it was run: (§2)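 NCI 60-cell-line panel (nine cancer types), with cells grown in RPMI1640 plus 5% fetal calf serum and 2 mM L-glutamine. Cells are seeded at a density that depends on the line and preincubated 24 h. Compounds are then applied at a minimum of five 10-fold dilutions over a 5-log range with 48 h continuous exposure. Viability is read by SRB protein assay, and GI50 is derived from dose-response curves in units of 10^-5 M.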

[4] = test system: MOLT-4; assay: Growth inhibition of human MOLT4 cells after 48 hrs by sulforhodamine B assay; conditions: MOLT-4, 48 h; for CC50: read-out: LC50 (the source's name); how it was run: as §1
[5] = test system: A498; assay: Growth inhibition of human A498 cells after 48 hrs by sulforhodamine B assay; conditions: A498, 48 h; how it was run: as §1
[6] = test system: SF-539; assay: Growth inhibition of human SF539 cells after 48 hrs by sulforhodamine B assay; conditions: SF-539, 48 h; how it was run: as §1
[7] = test system: M14; assay: Growth inhibition of human M14 cells after 48 hrs by sulforhodamine B assay; conditions: M14, 48 h; how it was run: as §1
[8] = test system: NCI-H522; assay: Growth inhibition of human NCI-H522 cells after 48 hrs by sulforhodamine B assay; conditions: NCI-H522, 48 h; how it was run: as §1
[9] = test system: NCI-H226; assay: Growth inhibition of human NCI-H226 cells after 48 hrs by sulforhodamine B assay; conditions: NCI-H226, 48 h; how it was run: as §1
[10] = test system: EKVX; assay: Growth inhibition of human EKVX cells after 48 hrs by sulforhodamine B assay; how it was run: as §1
[11] = test system: 786-0; assay: Growth inhibition of human 786-0 cells after 48 hrs by sulforhodamine B assay; conditions: 786-0, 48 h; for CC50: read-out: LC50 (the source's name); how it was run: as §1
[12] = test system: MCF7; assay: Growth inhibition of human MCF7 cells after 48 hrs by sulforhodamine B assay; conditions: MCF7, 48 h; how it was run: as §1
[13] = test system: A549; assay: Growth inhibition of human A549 cells after 48 hrs by sulforhodamine B assay; conditions: A549, 48 h; how it was run: as §1
[14] = test system: CAKI-1; assay: Growth inhibition of human Caki1 cells after 48 hrs by sulforhodamine B assay; conditions: CAKI-1, 48 h; how it was run: as §1
[15] = test system: BT-549; assay: Growth inhibition of human BT549 cells after 48 hrs by sulforhodamine B assay; conditions: BT-549, 48 h; how it was run: as §1
[16] = Growth inhibition of human Hs 578T cells after 48 hrs by sulforhodamine B assay; how it was run: as §1
[17] = test system: SR; assay: Growth inhibition of human SR cells after 48 hrs by sulforhodamine B assay; how it was run: as §2
[18] = test system: SK-MEL-2; assay: Growth inhibition of human SK-MEL-2 cells after 48 hrs by sulforhodamine B assay; conditions: SK-MEL-2, 48 h; how it was run: as §1
[19] = test system: OVCAR-8; assay: Growth inhibition of human OVCAR8 cells after 48 hrs by sulforhodamine B assay; conditions: OVCAR-8, 48 h; how it was run: as §1
[20] = test system: T47D; assay: Growth inhibition of human T47D cells after 48 hrs by sulforhodamine B assay; how it was run: as §2
[21] = Growth inhibition of human […] cells after 48 hrs by sulforhodamine B assay; conditions: for CC50: read-out: LC50 (the source's name); how it was run: as §1
[22] = test system: NCI/ADR-RES; assay: Growth inhibition of human NCI/ADR-RES cells after 48 hrs by sulforhodamine B assay; how it was run: as §1
[23] = test system: HCT-15; assay: Growth inhibition of human HCT15 cells after 48 hrs by sulforhodamine B assay; conditions: HCT-15, 48 h; how it was run: as §1
[24] = test system: SF-268; assay: Antiproliferative activity against human SF268 cells assessed as cell growth at 100 uM after 48 hrs by alamar blue assay; conditions: SF-268, 48 h, read-out: Activity
How it was run: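 NCI three-cell-line primary screen. Cells are seeded and preincubated in microtiter plates. Compound is added at a single 10^-4 M concentration and cultures are incubated 48 h. The end-point is read with alamar blue. Results are given as percent growth relative to untreated control cells.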

[25] = test system: PC-3; assay: Growth inhibition of human PC3 cells after 48 hrs by sulforhodamine B assay; conditions: PC-3, 48 h; how it was run: as §1
[26] = test system: HOP-62; assay: Growth inhibition of human HOP62 cells after 48 hrs by sulforhodamine B assay; conditions: HOP-62, 48 h; how it was run: as §1
[27] = test system: LOX IMVI; assay: Growth inhibition of human LOXIMVI cells after 48 hrs by sulforhodamine B assay; how it was run: as §1
[28] = test system: SK-MEL-28; assay: Growth inhibition of human SK-MEL-28 cells after 48 hrs by sulforhodamine B assay; conditions: SK-MEL-28, 48 h; how it was run: as §1
[29] = test system: ACHN; assay: Growth inhibition of human ACHN cells after 48 hrs by sulforhodamine B assay; conditions: for CC50: read-out: LC50 (the source's name); how it was run: as §1
[30] = test system: MDA-MB-231; assay: Growth inhibition of human MDA-MB-231 cells after 48 hrs by sulforhodamine B assay; conditions: MDA-MB-231, 48 h; how it was run: as §1
[31] = test system: DU-145; assay: Growth inhibition of human DU145 cells after 48 hrs by sulforhodamine B assay; conditions: DU-145, 48 h; how it was run: as §1

COc1ccc(/C=N/c2nc3[nH]nc(C)n3c(=O)c2S(=O)(=O)NN2C(=O)C(CN3CCN(C)CC3)SC2c2ccc(OC)cc2)cc1 (stereo not drawn)
GI50 [1]: 24.1 µM
TGI [1]: 64.6 µM
GI50 [2]: 13 µM
LC50 [2]: 63.3 µM
TGI [2]: 28.7 µM
GI50 [3]: 20.6 µM
LC50 [3]: 70.5 µM
TGI [3]: 38.1 µM
GI50 [4]: 17.8 µM
TGI [4]: 58.9 µM
CC50 [4]: > 100 µM
GI50 [5]: 12.9 µM
LC50 (concentration giving 50% net cell kill) [5]: 60.9 µM
TGI [5]: 28.1 µM
GI50 [6]: 6.5 µM
LC50 [6]: 61.2 µM
TGI [6]: 21.8 µM
GI50 [7]: 17 µM
LC50 (concentration killing 50% of cells) [7]: 78 µM
TGI [7]: 36.5 µM
GI50 [8]: 21.9 µM
TGI [8]: 47.7 µM
GI50 [9]: 12.4 µM
LC50 (concentration killing 50% of cells) [9]: 75.7 µM
TGI [9]: 30.6 µM
GI50 [10]: 25.9 µM
TGI [10]: 60.3 µM
GI50 [11]: 16.2 µM
TGI [11]: 31.2 µM
CC50 [11]: 59.9 µM
GI50 [12]: 15.3 µM
TGI [12]: 47.8 µM
GI50 [13]: 13.4 µM
TGI [13]: 50.8 µM
GI50 [14]: 20.9 µM
LC50 (50% lethal concentration) [14]: 77.8 µM
TGI [14]: 40.3 µM
GI50 [15]: 19.1 µM
TGI [15]: 46.3 µM
GI50 [16]: 13 µM
LC50 (concentration killing 50% of cells) [16]: 88.7 µM
TGI [16]: 34 µM
GI50 [17]: 7.72 µM
LC50 (concentration killing 50% of cells) [17]: 84.9 µM
TGI [17]: 27.5 µM
GI50 [18]: 21.3 µM
LC50 (concentration killing 50% of cells) [18]: 99.4 µM
TGI [18]: 46.1 µM
GI50 [19]: 7.82 µM
TGI [19]: 47.2 µM
GI50 [20]: 31.2 µM
TGI [20]: 89.4 µM
GI50 [21]: 14.1 µM
TGI [21]: 39 µM
CC50 [21]: > 100 µM
GI50 [22]: 14.1 µM
TGI [22]: 40.2 µM
GI50 [23]: 17.2 µM
TGI [23]: 70.8 µM
growth at 100 µM [24]: 18%
GI50 [25]: 14.7 µM
LC50 (concentration killing 50% of cells) [25]: 70.2 µM
TGI [25]: 32.2 µM
GI50 [26]: 20.2 µM
LC50 [26]: 82.6 µM
TGI [26]: 40.9 µM
GI50 [27]: 7.4 µM
TGI [27]: > 100 µM
GI50 [28]: 30.3 µM
TGI [28]: 78.2 µM
GI50 [29]: 17.4 µM
TGI [29]: 34.5 µM
CC50 [29]: 68.4 µM
GI50 [30]: 12.2 µM
LC50 (50% lethal concentration) [30]: 88.6 µM
TGI [30]: 32.9 µM
GI50 [31]: 11.8 µM
LC50 (concentration giving 50% net cell kill) [31]: 86.6 µM
TGI [31]: 32 µM

COc1ccc(/C=N/c2nc3[nH]nc(C)n3c(=O)c2S(=O)(=O)NN2C(=O)C(CN3CCN(C)CC3)SC2c2cccs2)cc1 (stereo not drawn)
GI50 [1]: 0.32 µM
TGI [1]: 5.2 µM
GI50 [2]: 2.87 µM
LC50 [2]: 68.2 µM
TGI [2]: 6.75 µM
GI50 [3]: 5.36 µM
LC50 [3]: > 100 µM
TGI [3]: > 100 µM
GI50 [4]: 2.88 µM
TGI [4]: 18.3 µM
CC50 [4]: > 100 µM
GI50 [5]: 0.5 µM
LC50 (concentration giving 50% net cell kill) [5]: > 100 µM
TGI [5]: 3.2 µM
GI50 [6]: 1.77 µM
LC50 [6]: > 100 µM
TGI [6]: 5.58 µM
GI50 [7]: 1.36 µM
LC50 (concentration killing 50% of cells) [7]: > 100 µM
TGI [7]: > 100 µM
GI50 [8]: 2.63 µM
TGI [8]: 13.3 µM
GI50 [9]: 11.8 µM
LC50 (concentration killing 50% of cells) [9]: > 100 µM
TGI [9]: > 100 µM
GI50 [10]: 39.7 µM
TGI [10]: > 100 µM
GI50 [11]: 3.93 µM
TGI [11]: > 100 µM
CC50 [11]: > 100 µM
GI50 [12]: 5.8 µM
TGI [12]: > 100 µM
GI50 [13]: 3.65 µM
TGI [13]: > 100 µM
GI50 [14]: 1.29 µM
LC50 (50% lethal concentration) [14]: > 100 µM
TGI [14]: > 100 µM
GI50 [15]: 11.3 µM
TGI [15]: > 100 µM
GI50 [16]: 3.05 µM
LC50 (concentration killing 50% of cells) [16]: > 100 µM
TGI [16]: > 100 µM
GI50 [17]: 0.79 µM
LC50 (concentration killing 50% of cells) [17]: 13.1 µM
TGI [17]: 3.03 µM
GI50 [18]: 5.55 µM
LC50 (concentration killing 50% of cells) [18]: > 100 µM
TGI [18]: > 100 µM
GI50 [19]: 3.53 µM
TGI [19]: 40.5 µM
GI50 [20]: > 100 µM
TGI [20]: > 100 µM
GI50 [21]: 2.56 µM
TGI [21]: 8.21 µM
CC50 [21]: > 100 µM
GI50 [22]: 1.5 µM
TGI [22]: 6.98 µM
GI50 [23]: 0.65 µM
TGI [23]: > 100 µM
growth at 100 µM [24]: 58%
GI50 [25]: 2.89 µM
LC50 (concentration killing 50% of cells) [25]: > 100 µM
TGI [25]: 40 µM
GI50 [26]: 1.7 µM
LC50 [26]: > 100 µM
TGI [26]: > 100 µM
GI50 [27]: 2.16 µM
TGI [27]: > 100 µM
GI50 [28]: 16.4 µM
TGI [28]: > 100 µM
GI50 [29]: 3.18 µM
TGI [29]: > 100 µM
CC50 [29]: > 100 µM
GI50 [30]: 3.25 µM
LC50 (50% lethal concentration) [30]: > 100 µM
TGI [30]: 42.2 µM
GI50 [31]: 5.22 µM
LC50 (concentration giving 50% net cell kill) [31]: > 100 µM
TGI [31]: > 100 µM
